Assay outcomes (PubChem BioAssay)
WT yeast gro inh: growth inhibition of WT yeast, mitochondrial fusion screen. mitochondrial fusion phenotypic screen, WT strain. inhibition, % at 10 µM. 2.1% of 190,000 active; in the data active means inhibition above about 58%; tested in S. cerevisiae
MEKK2 mut-MEK5: signal of MEK5 binding to mutant human MEKK2 PB1 domain; bead flow cytometry, Alexa488-MEK5 binding to MEKK2 mutant; percent response, % at 10 µM; 0.35% of 290,000 active; AID 1530; in the data active means percent response above about 24%, passing the limit was not always enough
ABCB1 inh: human ABCB1 inhibition, ABCG2 as counter-screen; P08183; CCRF-Adr cells, JC-1 efflux, flow cytometry; inhibition, % at 6.6 µM; 0.067% of 190,000 active; in the data active means inhibition above about 40%;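 further: 0% = vehicle and 100% = reference inhibitor; higher value means more JC-1 retained so stronger ABCB1 efflux block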
MEKK2wt PB1 HTS: raises or lowers MEK5 binding to wildtype human MEKK2 PB1 domain; bead flow cytometry, Alexa488-MEK5 binding to MEKK2 WT; actives lie on both sides; 1.1% of 290,000 active; binding response (% of control), % at 10 µM; in the data active means binding response below about 67% or above about 130%
ABCG2 block: inhibitors of human ABCG2 transporter, ABCB1 counter-screen; Q9UNQ0; IgMXP3 cells, JC-1 efflux, flow cytometry; inhibition, % at 6.6 µM; 0.1% of 190,000 active; AID 1325;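 active means inhibition above 80%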;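 further: 0% = DMSO and 100% = nicardipine control wells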
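Measure – % inhibition of efflux relative to nicardipine and DMSO · Test system – ABCG2 IgMXP3 and barcoded ABCB1 CCRF-Adr cell mix · Control set – nicardipine as high control, DMSO as low control · Compound – one concentration, 6.6 µM final · Signal – flow cytometry of retained JC-1 fluorescence · Timing – 10 min exposure at 25 °C with rotation, no wash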
MEKK3 PB1 HTS: MEKK3-MEK5 PB1 interaction, increase or decrease | AID 1529 | bead-based flow cytometry, Alexa488-MEK5 binding to MEKK3; actives lie on both sides; 0 = blocked by unlabeled MEK5, 100 = vehicle | Q99759 | binding response (% of control), % at 10 µM | 1.4% of 290,000 active;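 active means binding response more than 3 SD above or below the average of its plate-row segment, actives on both sides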;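 further: Alexa488 bead fluorescence after subtracting the streptavidin-only scavenger bead signal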
Target sequence (Q99759 whole entry, looked up): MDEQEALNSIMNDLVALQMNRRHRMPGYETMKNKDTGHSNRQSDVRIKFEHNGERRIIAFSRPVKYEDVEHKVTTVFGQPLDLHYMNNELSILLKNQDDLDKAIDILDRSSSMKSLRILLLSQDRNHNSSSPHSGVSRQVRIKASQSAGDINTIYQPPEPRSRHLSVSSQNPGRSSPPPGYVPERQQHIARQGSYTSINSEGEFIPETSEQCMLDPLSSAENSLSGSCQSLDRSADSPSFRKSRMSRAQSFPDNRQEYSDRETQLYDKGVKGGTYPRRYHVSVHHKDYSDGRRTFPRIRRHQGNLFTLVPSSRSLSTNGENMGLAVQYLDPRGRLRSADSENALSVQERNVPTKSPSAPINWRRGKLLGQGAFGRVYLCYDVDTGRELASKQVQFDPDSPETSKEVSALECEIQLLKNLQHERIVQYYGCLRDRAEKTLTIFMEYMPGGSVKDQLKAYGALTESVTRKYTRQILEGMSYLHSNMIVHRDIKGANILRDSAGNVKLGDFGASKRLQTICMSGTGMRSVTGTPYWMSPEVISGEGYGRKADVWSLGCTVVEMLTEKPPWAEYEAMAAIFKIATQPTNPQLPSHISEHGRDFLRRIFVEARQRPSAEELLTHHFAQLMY
The depositor's hits bear a star; / = no result given; [ ] = dose if it differs, or a comment. Shown are actives, neighbours in structure and some others; about 3.5% of the full set was active somewhere.

SMILES | WT yeast gro inh | MEKK2 mut-MEK5 | ABCB1 inh | MEKK2wt PB1 HTS | ABCG2 block | MEKK3 PB1 HTS
Cc1cc(Cl)c2oc(C(=O)N(C)CC3CCOCC3)c(C)c2c1 | / | -39.0 | / | 43.0*[inhibitor] | / | 31.0*[inhibitor]
Cc1[nH][nH]c(=O)c1C(c1c(C)[nH][nH]c1=O)c1cn(Cc2ccccc2Cl)c2ccccc12 | 63.5* | -2.0 | 0.7 | 74.0 | 3.9 | 91.0
COc1ccccc1/C(C)=N/NC(=S)NCc1ccccc1 | 65.2* | -11.0 | 0.2 | 72.0 | 1.0 | 61.0
CCOC(=O)c1c(NC(=O)c2cccs2)sc2c1CCN(C(=O)OCC)C2 | 63.3* | -8.0 | 4.0 | 92.0 | 6.0 | 93.0
COc1cc(-c2nnc(SCC(=O)N(C)C3CCS(=O)(=O)C3)o2)cc(OC)c1OC (configuration not stated) | 1.6 | -3.0 | -0.1 | 95.0 | -0.1 | 98.0
CCn1c2ccccc2c2cc(NC(=O)CN3CCCC3)ccc21 | / | 19.0 | / | 139.0* | / | 100.0
COc1cccc(NC(=S)N(Cc2ccccn2)Cc2ccccc2Cl)c1 | 68.5* | 2.0 | 2.5 | 103.0 | 18.5 | 104.0
Cc1ccc(N(CC(=O)NC(C)C)C(=O)CCC(=O)Nc2nccs2)cc1C | / | 10.0 | / | 107.0 | / | 105.0
CCN1CCN(CCCNC(=O)c2ccc(/C=C3/Sc4ccccc4N(Cc4ccccc4F)C3=O)cc2)CC1 | 81.9 | 40.0 | 5.6 | 177.0* | 4.0 | 102.0
C=C1C2(C(=O)Nc3ccc(SC(F)F)cc3)CCC(C2)C1(C)C (configuration not stated) | 20.8 | 8.0 | -0.1 | 107.0 | 17.8 | 98.0
Cc1ccc(S(=O)(=O)NC(=O)COc2cc(C)ccc2C(C)C)cc1 | / | -3.0 | / | 95.0 | / | 100.0
O=C(c1ccc(Cl)cc1)N1CCC(O)(CSc2ccc(Cl)cc2Cl)CC1 | 70.6* | -3.0 | -2.9 | 93.0 | -2.6 | 94.0
Cc1ccc2oc(C(=O)N3CCC(O)(c4cccc(C(F)(F)F)c4)CC3)c(C)c2c1 | / | -3.0 | / | 93.0 | / | 91.0
CCC(CC)c1nnc(NC(=O)C2CC(=O)N(C3CCCC3)C2)s1 (configuration not stated) | / | -1.0 | / | 95.0 | / | 97.0
Cc1ccc(C(=O)c2cc(C)sc2NC(=O)CN2CCN(C(=O)c3ccco3)CC2)cc1 | 78.7* | -3.0 | 4.8 | 96.0 | 4.3 | 102.0
CCn1c(C(=O)O)c(CC(=O)N(C)c2ccc(OC)cc2OC)c2ccccc21 | / | 5.0 | / | 104.0 | / | 102.0
C(=N\Nc1nc(N2CCCCCC2)nc(N2CCCCCC2)n1)/c1ccccc1 | 68.2* | -10.0 | -1.3 | 99.0 | 1.0 | 98.0
CCN(CC)c1ccc(C=NCCNS(=O)(=O)c2ccc(C)cc2)cc1 | / | 7.0 | / | -6.0* | / | 98.0
N#Cc1sc2nc(N3CCCCC3)c3c(c2c1N)CCCC3 | 72.8* | 4.0 | 0.2 | 109.0 | 5.1 | 102.0
Cc1nn(C)cc1S(=O)(=O)N1CCN(c2ccccc2)CC1 | / | 1.0 | / | 95.0 | / | 99.0
O=C(NCc1ccco1)c1ccc(S(=O)(=O)N2CCOCC2)cc1 | -0.7 | 5.0 | 0.1 | 106.0 | 0.2 | 116.0
NC(=O)c1ccccc1NC(=O)CN1CCN(Cc2ccc(Cl)cc2Cl)CC1 | / | -2.0 | / | 100.0 | / | 101.0
Cc1ccc(SCCNC(=S)Nc2cc(C)cc(C)c2)cc1 | 76.4* | 11.0 | 0.0 | 113.0 | 0.0 | 113.0
O=C(COc1ccccc1[N+](=O)[O-])N/N=C/c1ccncc1 | -8.4 | -12.0 | 0.1 | 88.0 | 6.8 | 94.0
CC(Sc1ccc(Cl)cc1)C(=O)NNC(=O)c1csc(N2CCOCC2)n1 (configuration not stated) | / | 3.0 | / | 101.0 | / | 100.0
SMILES | WT yeast gro inh | MEKK2 mut-MEK5 | ABCB1 inh | MEKK2wt PB1 HTS | ABCG2 block | MEKK3 PB1 HTS
O=C(COc1ccc2c(-c3ccccc3)cc(=O)oc2c1)NCc1cccs1 | -5.1 | 5.0 | -0.1 | 4.0* | 32.0 | 93.0
Cc1cc(C)c(S(=O)(=O)/N=C2/C=C(SCC(=O)O)C(=O)c3ccccc32)cc1C | 66.1* | 21.0 | -1.6 | 82.0 | -5.2 | 99.0
Cn1cc(/C=C2\SC(=S)N(NC(=O)c3cccc(Cl)c3)C2=O)c2ccccc21 | / | -9.0 | / | 48.0*[inhibitor] | / | 88.0
Cc1ccc(O)c(C(=O)/C=C/c2ccc3c(c2)OCCO3)c1 | 59.7* | -2.0 | 1.0 | 103.0 | 17.6 | 116.0
Cc1ccc(-c2csc3nc(C)n(N)c(=O)c23)cc1 | -4.3 | -1.0 | 0.8 | 104.0 | 4.9 | 104.0
NC(=O)c1cc[n+](Cc2ccccc2Cl)cc1 | / | 1.0 | / | 100.0 | / | 92.0
CCOc1ccc(Nc2cc(C)c3ccccc3n2)cc1 | / | 4.0 | / | 111.0 | / | 105.0
CC1CCCCN1S(=O)(=O)c1ccc2[nH]c(=O)cc(C(=O)NCCCN3CCCCCC3)c2c1 (configuration not stated) | / | 20.0 | / | 143.0* | / | 103.0
Cn1cc(CN2CCC(C(=O)Nc3cccc(-c4cccc(F)c4)c3)CC2)cn1 | / | 21.0 | / | 146.0* | / | 107.0
C/C=C/c1ccc(OCC(O)CNCCc2ccc(OC)cc2)c(OC)c1 (configuration not stated) | / | 8.0 | / | 120.0 | / | 103.0
CC1CC2(CCCC2)N(C(=O)c2ccccc2)Cc2ccccc21 (configuration not stated) | 72.0* | 1.0 | 1.3 | 97.0 | 4.1 | 103.0
CCCSc1nc(-n2ncc(C#N)c2N)c2c3c(sc2n1)CCC(C)C3 (configuration not stated) | 64.3* | -3.0 | 0.8 | 95.0 | 17.9 | 105.0
O=C(NCc1ccc(Cl)c(Cl)c1)c1ccco1 | 1.5 | 11.0 | 0.4 | 112.0 | 16.3 | 109.0
CN(C)c1nn(C(=O)Nc2cccc(C(F)(F)F)c2)cc1-c1ccccc1 | 63.4* | 2.0 | 0.7 | 107.0 | 11.0 | 100.0
Cc1ncsc1C(=O)N1N=C2/C(=C/c3ccc(N4CCOCC4)cc3)CCCC2C1c1ccc(N2CCOCC2)cc1 (configuration not stated) | 12.2 | 1.0 | 2.1 | 104.0 | 3.8 | 102.0
COCC1CCN(C(=O)c2cc(COc3ccc4ncccc4c3)on2)CC1 | 0.5 | 5.0 | 1.2 | 103.0 | 10.2 | 102.0
Cc1cccc(Cn2c(C)nc3c(N)c(C)c(C)cc32)c1 | 8.6 | -5.0 | 0.5 | 100.0 | 0.0 | 101.0
Cc1ccc(/C=C/C(=O)OCC(=O)Nc2cccc(S(=O)(=O)N(C)C)c2)o1 | 6.1 | 11.0 | 1.5 | 10.0* | 15.4 | 104.0
FC(F)(F)c1cccc(NC(=S)Nc2cccc(NC(=S)Nc3cccc(C(F)(F)F)c3)n2)c1 | / | -1.0 | / | 101.0 | / | 100.0
Cc1ccc(-c2nnc(SCC(N)=O)nc2-c2ccc(C)cc2)cc1 | / | 3.0 | / | 105.0 | / | 103.0
COc1ccc(CN2CCn3ncc(C(=O)Nc4cc(C)cc(C)c4)c3C2=O)cc1 | -17.1 | -4.0 | 0.6 | 100.0 | 3.0 | 101.0
